Rows were chosen to be rich in hits. Some 1.6% of all compounds tested hit in one or more screens of this group.
DDE Tn7 FP inh – DD(E)-Tn7 binding inhibition, primary FP screen; FP displacement of FITC-Tn7 peptide from fibrin DD(E); 0% = median of compound wells per plate; inhibition, % at 8.3 µM; hit rate 0.13% among 370,000; AID 720508;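 active = inhibition above the mean of compounds falling within the control limits plus 3 SD of them, cut at about 14% in these data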
Target sequence (P02675 whole entry, looked up): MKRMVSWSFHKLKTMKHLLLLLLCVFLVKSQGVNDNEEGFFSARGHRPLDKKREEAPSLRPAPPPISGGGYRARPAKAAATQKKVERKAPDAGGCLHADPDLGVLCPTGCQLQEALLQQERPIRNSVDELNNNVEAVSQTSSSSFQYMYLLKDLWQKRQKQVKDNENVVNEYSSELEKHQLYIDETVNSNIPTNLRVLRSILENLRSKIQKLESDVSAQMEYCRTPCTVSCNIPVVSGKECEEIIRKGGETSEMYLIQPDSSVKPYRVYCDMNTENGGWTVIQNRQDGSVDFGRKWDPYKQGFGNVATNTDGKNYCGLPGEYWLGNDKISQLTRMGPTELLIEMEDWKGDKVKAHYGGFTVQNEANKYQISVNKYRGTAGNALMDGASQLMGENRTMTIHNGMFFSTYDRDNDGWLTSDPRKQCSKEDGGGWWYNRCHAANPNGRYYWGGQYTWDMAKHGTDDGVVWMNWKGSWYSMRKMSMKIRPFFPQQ
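Assay system: human fibrin DD(E) protein / Input: 2 µM fibrin DD(E) / Benchmarks: high control of 10 µM Aha-Tn7 peptide / Measured by: fluorescence polarization of the labelled Tn7 tracer / Medium: Tris buffer with calcium and detergent, pH 7.8 / Timing: 10 min compound pre-incubation, 3 h probe incubation at room temperature / Repeats: one replicate per compound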
MT1-MMP act inh – blocks activation of human MT1-MMP. HT1080 RFP-PRO-GFP cells, GFP/RFP ratio fluorescence, overnight; percent of plate control window, DMSO zero. GFP/RFP ratio change, % at 20 µM. hit rate 0.061% among 360,000. AID 651647;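 active = GFP/RFP ratio change of at least 30% with cell ATP level not reduced by more than half and red fluorescence within 50% of control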
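Test system: HT1080 RFP-PRO-GFP cells; Benchmarks: DMSO and RFP-L50D-GFP cell wells; Timing: cells overnight before dosing, compound overnight, 37 °C, 5% CO2; Compound: one 20 µM compound dose with 1% DMSO; Read-out: GFP/RFP fluorescence ratio.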
ADAM10 inh – inhibits human ADAM10. O14672. recombinant ADAM10, EDANS/DABCYL FRET peptide cleavage, 3 h. inhibition, % at 7 µM. hit rate 0.62% among 370,000;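 active = inhibition above a per-campaign cutoff equal to the mean of compounds falling between control-based bounds plus 3 SD, cut at about 20% in these data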
Tn6 DDE FP – inhibitors of Tn6 peptide binding to human fibrin DD(E); Fibrin DD(E) TRITC-Tn6 fluorescence polarization displacement; AID 720509; hit rate 0.21% among 370,000; inhibition, % at 8.3 µM; P02675;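 active = inhibition above a per-campaign cutoff: mean of compounds within control limits plus 3 SD, cut at about 15% in these data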
ADAM17 inh – inhibits human ADAM17; recombinant ADAM17, EDANS/DABCYL FRET peptide cleavage; P78536; inhibition, % at 6.95 µM; hit rate 0.83% among 370,000;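 active = inhibition above the mean of compounds lying between control limits plus 3 SD, set per campaign, cut at about 8.5% in these data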
DDE Tn7 confirm – DD(E)-Tn7 binding inhibition, FP confirmation; inhibition, % at 8.3 µM; FP displacement of TRITC-Tn7 peptide from DD(E); 0% set at plate's compound-well median; hit rate 5% among 460; shares compounds with DDE Tn7 FP inh; AID 720628;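 active = inhibition above the campaign cutoff, the mean of compounds within control limits plus 3 SD, cut at about 14% in these data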;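 note: displacers lower polarization since freed probe rises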
Tn7 DDE ctr – DD(E)-Tn7 binding inhibition, counter-screen. shares compounds with DDE Tn7 FP inh. inhibition, % at 8.3 µM. AID 720633. hit rate 3% among 460. fibrin DD(E), TRITC-Tn7 probe displacement, fluorescence polarization;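 active = inhibition above the cutoff, the mean of compounds lying between the control bounds plus 3 SD of those compounds, cut at about 17% in these data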
Of the large screens only hits and unclear results are named; the others gave an inactive call (follow-up assays come after a bar, where shown).

C/C(=N\NC(=O)Cn1cnc2ccccc21)c1cccs1	DDE Tn7 FP inh 17.1 | DDE Tn7 confirm inactive | Tn7 DDE ctr inactive
CC(=O)Nc1ccc(NC(=O)CCCCCN2C(=O)c3ccccc3C2=O)cc1	DDE Tn7 FP inh 13.9 | DDE Tn7 confirm inactive | Tn7 DDE ctr inactive
C=CCN(Cc1ccc(OC)cc1OC)C(C#CCCCC)c1ccccc1 (configuration not stated)	none (no result: MT1-MMP act inh)
CCN(C(=O)CC(C)C)c1nnc(Cn2nnc3ccccc32)s1	none
CCOc1ccccc1NC(=O)CSc1nc(=O)n(CCCN2CCOCC2)c2c1CCC2	none
COc1cccc(NC(=O)[C@H](C)NC(=O)N2CCn3c2nc2ccccc23)c1	none
Nc1[nH]c(C(=O)c2ccccc2)c(-c2cccc3ccccc23)c1C(=O)c1cccs1	none (no result: MT1-MMP act inh)
Cc1cccc(C)c1NC(=O)C(CCc1ccccc1)N1CCN(CCN(C)C)CC1 (configuration not stated)	none (no result: MT1-MMP act inh)
CN1C(=O)[C@@]2(O[C@H]3c4ccccc4C=CN3C3=C2C(=O)CCC3)c2ccccc21	none (no result: MT1-MMP act inh)
CC(=O)Nc1cc(-c2ccccc2N(C)C)cn2c(-c3ccc(S(C)(=O)=O)cc3)cnc12	DDE Tn7 FP inh 26.3 | DDE Tn7 confirm inactive | Tn7 DDE ctr inactive
COc1ccc(N=Nc2nc3ccc(Br)cc3n2C)cc1	DDE Tn7 FP inh 55.5 | DDE Tn7 confirm inactive | Tn7 DDE ctr inactive
O=S1(=O)CC(N2CCCC2)CN1Cc1cn(Cc2ccc(C(F)(F)F)cc2)nn1 (configuration not stated)	none (no result: MT1-MMP act inh)
CN1CCN(C(=O)OCCOCCOC(=O)N2CCN(C)CC2)CC1	DDE Tn7 FP inh 13.9 | DDE Tn7 confirm inactive | Tn7 DDE ctr inactive
COc1cc(NC(=O)c2csc(N)n2)cc(C(=O)Nc2cccc(C(F)(F)F)c2)c1	none
CC1CN(C(=O)C(C)Sc2nc3ccccc3s2)CC(C)O1 (configuration not stated)	none
CC(=O)Oc1ccc2c(c1)C(=O)c1ccccc1CO2	DDE Tn7 FP inh 14.3 | DDE Tn7 confirm inactive | Tn7 DDE ctr inactive
COc1ccc(NC(=S)N2CCN(Cc3ccccc3)CC2)c(OC)c1	DDE Tn7 FP inh 14.7 | DDE Tn7 confirm inactive | Tn7 DDE ctr inactive
CSc1ccccc1NC(=O)COC(=O)c1cnc(C)cn1	DDE Tn7 FP inh 14.2 | DDE Tn7 confirm inactive | Tn7 DDE ctr inactive
Cc1ccc(NC(=O)Cn2c(O)c(N=NC(N)=O)c3ccccc32)cc1	DDE Tn7 FP inh 14.4 | DDE Tn7 confirm inactive | Tn7 DDE ctr inactive
COc1ccc(Nc2nc(N)c([N+](=O)[O-])c(NCCO)n2)cc1	none
OC(CNc1nc(C(F)(F)F)nc2ccccc12)c1ccccc1 (configuration not stated)	none
O=c1[nH]cnc2c1c(-c1ccccc1)cn2-c1ccccc1	DDE Tn7 FP inh 17.2 | DDE Tn7 confirm inactive | Tn7 DDE ctr inactive
OC(COc1cccc2ccccc12)CN1CCN(c2ccccc2Cl)CC1 (configuration not stated)	none
CC(C)NS(=O)(=O)c1ccc(Oc2ncc(C(F)(F)F)cc2Cl)cc1	none
Cc1cc(C)n(-c2nc3ccccc3c(=O)n2OCC(=O)Nc2c(C)cccc2C)n1	DDE Tn7 FP inh 16.0 | DDE Tn7 confirm inactive | Tn7 DDE ctr inactive
CNC(=O)Cn1ncc2c(C)n(Cc3ccc(C)cc3)c(C)c2c1=O	DDE Tn7 FP inh 14.1 | DDE Tn7 confirm inactive | Tn7 DDE ctr inactive
COc1ccc(OC)c(NC(=S)N2CCN(Cc3ccccc3)CC2)c1	none
COc1ccc(OC)c(/C=C/C(=O)OCC(=O)Nc2nnc(-c3ccccc3)o2)c1	DDE Tn7 FP inh 13.8 | DDE Tn7 confirm inactive | Tn7 DDE ctr inactive
O=C(CSc1nnc(-c2cnccn2)n1-c1ccccc1)c1ccc(F)cc1	none (no result: MT1-MMP act inh)
COc1ccc(CN(CC(O)COCc2ccccc2)S(=O)(=O)c2ccccc2Br)cc1OC (configuration not stated)	none
CCCSc1ccc([C@@H]2[C@@H]3C(=O)N(CC)C(=O)[C@@H]3[C@]3(C(=O)OC)CCCCN23)cc1	none
COc1ccc(NC(=O)C(c2cc3c(cc2[N+](=O)[O-])OCO3)N(C)c2ccccc2)cc1 (configuration not stated)	DDE Tn7 FP inh 14.6 | DDE Tn7 confirm inactive | Tn7 DDE ctr inactive
CC1(c2nnnn2-c2ccc3c(c2)OCCO3)CSCC(=O)N1CCc1c[nH]c2ccccc12 (configuration not stated)	none (no result: MT1-MMP act inh)
CON(Cc1ccccc1)S(=O)(=O)c1ccccc1Br	none (no result: MT1-MMP act inh)
COC(=O)[C@]12C=CCN1[C@@H](c1ccc(C(F)(F)F)cc1)c1c(c3ccccc3n1S(=O)(=O)c1ccc(C)cc1)C2	none (no result: MT1-MMP act inh)
CCOC(=O)c1oc2cccc(O)c2c1CN(Cc1ccccc1)C(C)=O	DDE Tn7 FP inh 14.2 | DDE Tn7 confirm inactive | Tn7 DDE ctr inactive
Cc1ccc(OC(=O)c2cccc(S(=O)(=O)N(C)C)c2)c(-n2nc3ccccc3n2)c1	none
CCOC(=O)C1=C(C(=O)OCC)C2N(Cc3ccc(C#N)cc3)c3ccccc3[C@@]23C[C@@H](C(=O)OC)N(S(=O)(=O)c2ccc(C)cc2)C3=N1 (some centres not stated)	none (no result: MT1-MMP act inh)
C/C(=N\NC(=O)CSCc1ccc(Cl)cc1)c1ccc2c(c1)OCCO2	DDE Tn7 FP inh 14.2 | DDE Tn7 confirm inactive | Tn7 DDE ctr inactive
O=C1C=C(NNC(=O)c2cccnc2)CC(c2ccco2)C1 (configuration not stated)	DDE Tn7 FP inh 16.1 | DDE Tn7 confirm inactive | Tn7 DDE ctr inactive
Cc1cc2ncn(S(=O)(=O)N3CCCCC3)c2cc1C	DDE Tn7 FP inh 14.4 | DDE Tn7 confirm inactive | Tn7 DDE ctr inactive
CN(C(=O)c1cccc(NC(=O)Cc2cccc(NC(=O)C3CCN(C(=O)C4CCCCC4)CC3)c2)c1)C1CC1	DDE Tn7 FP inh 14.7 | DDE Tn7 confirm inactive | Tn7 DDE ctr inactive
COc1cc(OC)c(CNC2CCCCCC2)cc1Br	DDE Tn7 FP inh 14.8 | DDE Tn7 confirm inactive | Tn7 DDE ctr inactive
Cc1cc(C)n(-c2ccc(C(=O)O)cc2)n1	DDE Tn7 FP inh 13.9 | DDE Tn7 confirm inactive | Tn7 DDE ctr inactive
NS(=O)(=O)c1ccc(NC(=O)CSc2ncnc3ccccc23)cc1	DDE Tn7 FP inh 14.1 | DDE Tn7 confirm inactive | Tn7 DDE ctr inactive
COc1cc(/C=C/c2nc3ccccc3s2)cc(OC)c1O	none
N#CC1=C(N)C(C#N)(C#N)[C@H](c2c(F)cccc2F)[C@H]2CC3(CC=C12)OCCO3	DDE Tn7 FP inh 15.6 | DDE Tn7 confirm inactive | Tn7 DDE ctr inactive
CC(C)CCN1C(=O)c2cccc3c(N)ccc(c23)C1=O	DDE Tn7 FP inh 48.6 | DDE Tn7 confirm inactive | Tn7 DDE ctr inactive
Cc1cccc(NC(=O)CCS(=O)(=O)c2ccccc2)n1	DDE Tn7 FP inh 14.2 | DDE Tn7 confirm inactive | Tn7 DDE ctr inactive
COC(=O)[C@H](C(C)C)N(CCc1cn(Cc2ccccc2)nn1)S(=O)(=O)c1ccccc1Br	none (no result: MT1-MMP act inh)
Oc1cccc(Nc2ccccc2)c1	DDE Tn7 FP inh 14.2 | DDE Tn7 confirm inactive | Tn7 DDE ctr inactive
C[C@H]1CN([C@@H](C)CO)C(=O)c2cccc(NC(=O)c3cnccn3)c2O[C@@H]1CN(C)S(=O)(=O)c1ccc(F)cc1	none (no result: DDE Tn7 FP inh, ADAM10 inh, Tn6 DDE FP, ADAM17 inh)

Screening results (PubChem)
